Data on one compound can be found in ChEMBL document CHEMBL3817823 (J Med Chem, 2016).

Structures are written as SMILES. The source made the active and inactive calls. No cut-off for these calls is given here.

The nature of data set [1]: Blood clearance in rat at 0.4 mg/kg, iv bolus administration or 0.8 mg/kg, po by LC-MS/MS analysis. The conditions noted are these: whole blood. The class given is ADME, organism-based.
The target in data set [2] is Protein arginine N-methyltransferase 7 (Homo sapiens) (UniProt Q9NVM4). Put plainly: Inhibition of PRMT7 (unknown origin) at 1 to 50 uM by scintillation proximity assay.
Sequence of Protein arginine N-methyltransferase 7 (Homo sapiens) (Q9NVM4 whole entry): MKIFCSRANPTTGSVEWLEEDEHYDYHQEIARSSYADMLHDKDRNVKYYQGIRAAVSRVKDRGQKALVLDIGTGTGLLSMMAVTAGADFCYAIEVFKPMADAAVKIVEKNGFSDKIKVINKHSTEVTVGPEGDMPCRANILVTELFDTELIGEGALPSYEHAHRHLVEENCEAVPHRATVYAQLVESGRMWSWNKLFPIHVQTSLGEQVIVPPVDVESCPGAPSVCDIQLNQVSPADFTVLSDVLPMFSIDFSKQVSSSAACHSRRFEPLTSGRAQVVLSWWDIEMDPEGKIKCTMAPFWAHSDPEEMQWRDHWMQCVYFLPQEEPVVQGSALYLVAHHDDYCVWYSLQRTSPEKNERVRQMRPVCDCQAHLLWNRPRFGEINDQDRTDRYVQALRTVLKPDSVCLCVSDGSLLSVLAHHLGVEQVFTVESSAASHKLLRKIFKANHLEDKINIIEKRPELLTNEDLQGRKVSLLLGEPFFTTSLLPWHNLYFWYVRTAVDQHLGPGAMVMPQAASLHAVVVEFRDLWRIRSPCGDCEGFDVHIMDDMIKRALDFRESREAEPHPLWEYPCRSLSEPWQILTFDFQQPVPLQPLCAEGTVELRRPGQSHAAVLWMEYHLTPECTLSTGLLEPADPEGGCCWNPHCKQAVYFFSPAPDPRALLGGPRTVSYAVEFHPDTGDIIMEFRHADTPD
The target in data set [3] is Histone-lysine N-methyltransferase, H3 lysine-79 specific (Homo sapiens) (UniProt Q8TEK3). The data set can be described thus: Inhibition of DOT1L (unknown origin) at 1 to 50 uM by TCA precipitation assay.
Sequence of Histone-lysine N-methyltransferase, H3 lysine-79 specific (Homo sapiens) (Q8TEK3 whole entry, looked up): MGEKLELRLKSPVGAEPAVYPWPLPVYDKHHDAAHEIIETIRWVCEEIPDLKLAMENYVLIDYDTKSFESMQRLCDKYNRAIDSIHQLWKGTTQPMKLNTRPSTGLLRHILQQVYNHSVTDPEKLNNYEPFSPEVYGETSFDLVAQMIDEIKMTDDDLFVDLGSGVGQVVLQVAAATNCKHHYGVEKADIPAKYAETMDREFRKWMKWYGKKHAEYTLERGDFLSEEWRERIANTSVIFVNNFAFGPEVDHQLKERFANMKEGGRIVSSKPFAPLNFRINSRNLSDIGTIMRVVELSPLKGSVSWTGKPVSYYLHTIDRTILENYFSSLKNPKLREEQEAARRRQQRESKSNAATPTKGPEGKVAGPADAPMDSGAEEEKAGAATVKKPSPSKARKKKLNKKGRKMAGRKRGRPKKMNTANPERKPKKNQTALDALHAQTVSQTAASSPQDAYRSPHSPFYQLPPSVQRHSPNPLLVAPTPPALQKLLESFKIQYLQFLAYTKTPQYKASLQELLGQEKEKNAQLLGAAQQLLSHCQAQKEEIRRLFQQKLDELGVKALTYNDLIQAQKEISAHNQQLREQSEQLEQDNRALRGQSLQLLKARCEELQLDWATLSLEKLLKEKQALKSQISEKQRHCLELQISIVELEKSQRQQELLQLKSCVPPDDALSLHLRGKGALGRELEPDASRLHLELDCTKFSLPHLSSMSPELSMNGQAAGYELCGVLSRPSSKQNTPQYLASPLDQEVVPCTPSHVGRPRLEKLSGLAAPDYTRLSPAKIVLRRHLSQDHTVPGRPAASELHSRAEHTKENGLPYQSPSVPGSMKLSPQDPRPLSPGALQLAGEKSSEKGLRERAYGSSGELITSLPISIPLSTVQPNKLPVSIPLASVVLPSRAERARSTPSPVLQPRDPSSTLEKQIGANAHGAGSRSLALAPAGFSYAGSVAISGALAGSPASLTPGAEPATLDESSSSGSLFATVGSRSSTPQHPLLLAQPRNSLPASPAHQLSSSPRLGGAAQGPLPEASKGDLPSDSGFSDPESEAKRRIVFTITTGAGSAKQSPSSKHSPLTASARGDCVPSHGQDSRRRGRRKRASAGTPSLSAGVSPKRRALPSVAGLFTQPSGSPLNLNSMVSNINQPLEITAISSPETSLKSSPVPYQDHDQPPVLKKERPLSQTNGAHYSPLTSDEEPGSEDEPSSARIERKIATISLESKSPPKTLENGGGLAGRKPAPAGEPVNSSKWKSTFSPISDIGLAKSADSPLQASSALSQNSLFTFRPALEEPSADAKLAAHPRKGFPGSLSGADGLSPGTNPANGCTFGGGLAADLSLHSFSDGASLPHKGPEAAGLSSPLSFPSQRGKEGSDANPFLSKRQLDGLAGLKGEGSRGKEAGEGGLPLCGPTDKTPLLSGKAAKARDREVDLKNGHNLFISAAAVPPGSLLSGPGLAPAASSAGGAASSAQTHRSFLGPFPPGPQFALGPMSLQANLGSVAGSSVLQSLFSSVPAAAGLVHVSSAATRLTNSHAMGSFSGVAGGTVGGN
The next data set deals with KYSE-150. The data set can be described thus: Antitumor activity against human KYSE-150 cells xenografted in BALB/c mouse assessed as reduction in tumor area at 500 mg/kg, po administered qd in presence of doxorubicin relative to control. Format: functional, organism-based. The method, boiled down: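 Mice carrying subcutaneous KYSE-150 xenografts; dosing began day 4 after inoculation. Arms: vehicle (Solutol/ethanol/water 1:1:8 iv qd, plus saline iv once at day 4), inhibitor 500 mg/kg po qd, doxorubicin 10 mg/kg iv once at day 4, or the combination. Tumor area tracked (mean ± SEM); final tumor weight gives T/C; Dunn's method versus vehicle.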
For orientation: A xenograft is tissue or cells of one species grown in another, often human tumour cells in immunodeficient mice.

As to `CCN(C(=O)CO)[C@H]1CN(/C(=N\C#N)Nc2cccc(OC(F)F)c2)N=C1c1ccc(Cl)c(Cl)c1`, the clearance in data set [1] was 26.7 mL/min/kg. In addition, the inhibition result in data set [2] and in data set [3] was “inactive” in each case. For the same compound, the outcome in the data set on KYSE-150 was Active.
